Experimental data: ChEMBL document CHEMBL1126766 (J Med Chem, 1993)

What was measured:
Assay type in all cases: functional
[1] = molecular target: T1, Vanilloid receptor (Rattus norvegicus, UniProt Q9ERZ8+Q9WUD2+O35433); assay: In vitro effective concentration for [Ca2+] uptake into dorsal root ganglia neurones in culture
[2] = species on record: Cavia porcellus; assay: Effective concentration for guinea pig ileum contraction in an in vitro assay
[3] = species on record: Mus musculus; assay: Effective analgesic dose in mouse tail-flick latency assay
[4] = molecular target: T1, Vanilloid receptor; assay: In vitro effective concentration for Ca++ uptake into dorsal root ganglia neurones in culture
In short: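 Uptake of 45Ca2+ tracer into cultured dorsal root ganglion neurones, evoked by the applied agonist analogues. Potency is expressed as EC50 in μM, reported ± an error term. Full assay details are held in an earlier paper of the series.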

EC50 [1]	EC50 [4]	SMILES	other results
2.58 µM	–	COc1cc(CNC(=O)/C=C/c2cccc(Cl)c2)ccc1O	–
26.5 µM	–	COc1cc(CNC(=O)/C=C/c2ccc(C#N)cc2)ccc1O	–
21 µM	–	COc1cc(CNC(=O)CCc2ccc([N+](=O)[O-])cc2)ccc1O	–
7.77 µM	–	COc1cc(CNC(=O)Cc2ccc(Cl)cc2)ccc1O	–
1000 µM	–	COc1cc(CNC(=O)/C=C/c2ccc(NC=O)cc2)ccc1O	–
–	0.17 µM	CCCCCCCC/C=C\CCCCCCCC(=O)NCc1ccc(O)c(OC)c1 [OLVANIL]	–
0.35 µM	–	COc1cc(CNC(=O)/C=C/c2ccc(I)cc2)ccc1O	–
> 100 µM	–	COCCOCCOCC(=O)NCc1ccc(O)c(OC)c1	–
11.8 µM	–	COc1cc(CNC(=O)/C=C/c2ccccc2)ccc1O	–
0.24 µM	–	COc1cc(CNC(=O)/C=C/c2ccc(-c3ccccc3)cc2)ccc1O	–
–	–	CCCCCCCC/N=C(\S)NCc1ccc(O)c(OC)c1	EC50 [2]: 0.06 µM; ED50 [3]: 3.2 µmol/kg; EC50 ([4]; read-out: EC50): 0.06 µM
45.26 µM	–	COc1cc(CNC(=O)CCc2ccccc2)ccc1O	–
50.1 µM	–	COc1cc(CNC(=O)/C=C\c2ccc(Cl)cc2)ccc1O	–
–	0.1 µM	CCCCCCCCC/N=C(\S)NCc1ccc(O)c(OC)c1	–
–	–	CCCCCCCCC(=O)NCc1ccc(O)c(OC)c1 [NONIVAMIDE]	EC50 ([4]; read-out: EC50): 0.55 µM
79.8 µM	–	COc1cc(CNC(=O)CCCCCNC(=O)OC(C)(C)C)ccc1O	–
–	0.11 µM	CCCCCCCCCC/N=C(\S)NCc1ccc(O)c(OC)c1	–
> 100 µM	–	COc1cc(CNC(=O)CCc2ccc(O)cc2)ccc1O	–
> 100 µM	–	COc1cc(C/N=C(/N)S)ccc1O	–
–	> 100 µM	CCCCCCCC/C=C/CCCCCCC/N=C(\S)NCc1ccc(O)c(OC)c1	–
–	–	COc1cc(CNC(=O)CCCC/C=C/C(C)C)ccc1O [CAPSAICIN]	ED50 [3]: 15 µmol/kg

EC50 [1]	EC50 [4]	SMILES	other results
4.1 µM	–	COc1cc(CNC(=O)C#Cc2ccc(Cl)cc2)ccc1O	–
1.24 µM	–	COc1cc(CNC(=O)/C=C/c2ccc(Cl)cc2)ccc1O	–
–	> 100 µM	CCCCCCCCCCCCCCCC/N=C(\S)NCc1ccc(O)c(OC)c1	–
–	0.16 µM	CCCCCCCCCCCC/N=C(\S)NCc1ccc(O)c(OC)c1	–
–	> 100 µM	COc1cc(CNC(=O)CCl)ccc1O	–
1.08 µM	–	COc1cc(C/N=C(\S)NC2[C@H]3C[C@@H]4C[C@@H](C[C@H]2C4)C3)ccc1O (stereo partly drawn)	–
0.27 µM	–	COc1cc(C/N=C(\S)NC(c2ccccc2)c2ccccc2)ccc1O	–
0.66 µM	–	COc1cc(CC(=O)NCCc2ccc(Cl)cc2)ccc1O	–
0.62 µM	–	COc1cc(CNC(=O)/C=C/c2ccc(Cl)cc2Cl)ccc1O	–
3.09 µM	–	COc1cc(CNC(=O)CCc2ccc(Cl)cc2)ccc1O	–
4.39 µM	–	COc1cc(CNC(=O)/C=C/c2ccc(N(C)C)cc2)ccc1O	–
–	> 100 µM	COc1cc(C/N=C(\S)NC(c2ccccc2)(c2ccccc2)c2ccccc2)ccc1O	–
–	8.1 µM	CCCCCCCCCCCCCCCCCC/N=C(\S)NCc1ccc(O)c(OC)c1	–
> 100 µM	–	COc1cc(CNC(=O)CCCCCN)ccc1O.O=C(O)C(F)(F)F	–
–	4.2 µM	COc1cc(CNC(=O)CCc2ccc(N=[N+]=[N-])cc2)ccc1O	–
–	0.36 µM	CCCCCCCC/C=C/CCCCCCCC(=O)NCc1ccc(O)c(OC)c1	–
–	> 100 µM	COc1cc(CNC(=O)CCCCCCCCCCC(=O)O)ccc1O	–
–	> 100 µM	COc1cc(CNC(=O)CBr)ccc1O	–
–	4.58 µM	COc1cc(CNC(=O)/C=C/c2ccc([N+](=O)[O-])cc2)ccc1O	–
> 100 µM	–	COCCOCC(=O)NCc1ccc(O)c(OC)c1	–
–	> 100 µM	COCCOCCOCC(=O)NCCCCCCCCCCC(=O)NCc1ccc(O)c(OC)c1	–

SMILES	EC50 [1]	EC50 [4]	other results
CCCC/N=C(\S)NCc1ccc(O)c(OC)c1	9.48 µM	–	EC50 [2]: 3.4 µM; ED50 [3]: > 50 µmol/kg
CCCCC/N=C(\S)NCc1ccc(O)c(OC)c1	1.96 µM	–	EC50 [2]: 1.8 µM; ED50 [3]: > 50 µmol/kg
CCCCCCC/N=C(\S)NCc1ccc(O)c(OC)c1	–	0.29 µM	EC50 [2]: 0.1 µM; ED50 [3]: 15 µmol/kg
COc1cc(CNC(=O)CCCCCCC(C)C)ccc1O [DIHYDROCAPSAICIN]	0.19 µM	–	–
CCCCCCCCCCCCCCCCCC(=O)NCc1ccc(O)c(OC)c1	–	> 100 µM	–
CCCCCC/N=C(\S)NCc1ccc(O)c(OC)c1	0.18 µM	–	EC50 [2]: 0.18 µM; ED50 [3]: 12.5 µmol/kg
